According to ChEMBL document CHEMBL1151889, “4,4-Dimethyl-1,2,3,4-tetrahydroquinoline-based PPARalpha/gamma agonists. Part. II: Synthesis and pharmacological evaluation of oxime and acidic head group structural variations” (Bioorg Med Chem Lett, 2009):

What was measured:
Mus musculus [1] = experiment: Glucose lowering effect in po dosed C57BL/6J ob/ob mouse assessed as insulin level relative to untreated control; format: functional
How it was run: (§1)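 Male C57BL/6J ob/ob mice (n = 8–12 per dose) were gavaged with 3 mg/kg daily for four days in 1% hydroxyethyl cellulose (2.5 ml/kg). On day five, heparinized retro-orbital plasma was collected under CO₂ anaesthesia. Plasma level was expressed as percent change from the mean of vehicle-treated mice. Groups were compared by ANOVA and one-tailed Dunnett's test.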

Liver microsomes [2] = experiment: Metabolic stability in human hepatocyte microsomes; format: ADME, Microsome
Caco-2 = experiment: Absorption in human Caco-2 cells; format: ADME, cell-based; design: concentration or dose not given beside the values
Mus musculus [3] = experiment: Effect on bodyweight in po dosed C57BL/6J ob/ob mouse assessed as body weight gain relative to untreated control; format: functional
How it was run: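 Male C57BL/6J ob/ob mice (n = 8–12 per dose) were randomized on glycemia and gavaged with 3 mg/kg daily for four days, between 3 and 5 pm, as a suspension in 1% hydroxyethyl cellulose (2.5 ml/kg). Body weight gain was each mouse's end-of-study minus starting weight. Groups were compared with control by ANOVA and one-tailed Dunnett's test.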

Mus musculus [4] = experiment: Lipid lowering effect in po dosed C57BL/6J ob/ob mouse assessed as triglyceride level relative to untreated control; format: functional; how it was run: as §1
Liver microsomes [5] = experiment: Metabolic stability in rat hepatocyte microsomes; format: ADME, Microsome
[6] = target: T1, Peroxisome proliferator-activated receptor gamma (Homo sapiens, UniProt P37231); experiment: Displacement of [3H]rosiglitazone from human PPARgamma receptor
T1 sequence (P37231 whole entry): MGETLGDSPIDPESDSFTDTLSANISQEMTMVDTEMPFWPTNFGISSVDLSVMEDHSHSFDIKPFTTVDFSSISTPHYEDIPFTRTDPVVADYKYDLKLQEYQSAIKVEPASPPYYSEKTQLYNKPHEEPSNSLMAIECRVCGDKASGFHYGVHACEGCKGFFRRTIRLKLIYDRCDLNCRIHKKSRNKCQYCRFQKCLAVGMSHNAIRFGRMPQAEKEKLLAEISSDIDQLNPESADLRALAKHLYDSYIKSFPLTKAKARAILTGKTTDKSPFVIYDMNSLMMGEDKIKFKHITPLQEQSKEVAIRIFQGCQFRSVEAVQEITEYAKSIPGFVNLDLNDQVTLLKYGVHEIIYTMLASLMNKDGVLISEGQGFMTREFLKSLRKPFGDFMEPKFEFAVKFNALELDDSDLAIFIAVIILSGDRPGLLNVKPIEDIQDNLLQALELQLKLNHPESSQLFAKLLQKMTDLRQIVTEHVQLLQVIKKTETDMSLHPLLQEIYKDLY

[7] = target: T2, Peroxisome proliferator-activated receptor alpha (Homo sapiens) (UniProt Q07869); experiment: Agonist activity at human PPARalpha at transactivation EC50 by Gal4 transactivation assay relative to at 10 uM WY-14643
T2 sequence (whole entry): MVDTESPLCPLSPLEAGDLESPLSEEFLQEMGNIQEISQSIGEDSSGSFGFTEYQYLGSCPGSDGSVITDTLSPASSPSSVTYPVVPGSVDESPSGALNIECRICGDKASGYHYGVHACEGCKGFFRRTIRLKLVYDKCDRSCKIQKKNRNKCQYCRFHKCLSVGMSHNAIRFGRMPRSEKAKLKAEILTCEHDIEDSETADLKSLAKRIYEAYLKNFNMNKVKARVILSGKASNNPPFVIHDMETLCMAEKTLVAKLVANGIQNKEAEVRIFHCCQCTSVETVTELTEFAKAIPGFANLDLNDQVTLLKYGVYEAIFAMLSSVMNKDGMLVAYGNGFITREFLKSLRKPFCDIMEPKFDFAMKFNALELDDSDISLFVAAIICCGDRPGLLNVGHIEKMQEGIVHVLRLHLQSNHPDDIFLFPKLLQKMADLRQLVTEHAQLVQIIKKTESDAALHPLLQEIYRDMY

[8] = target: T1, Peroxisome proliferator-activated receptor gamma; experiment: Agonist activity at human PPARgamma by Gal4 transactivation assay; format: functional
[9] = target: T3, Peroxisome proliferator-activated receptor alpha (Homo sapiens, UniProt Q07869); experiment: Agonist activity at human PPARalpha by Gal4 transactivation assay; format: functional
T3 sequence (Q07869 whole entry): T2 sequence (whole entry)

Compound | Stability (Liver microsomes [2]) [%] | Activity (Caco-2) [%] | Stability (Liver microsomes [5]) [%] | Ki [6] [nM] | Activity [7] [%] | EC50 ([8]; read-out: EC50) [nM] | EC50 ([9]; read-out: EC50) [nM] | EC50 [9] | EC50 [8] | Activity (Mus musculus [1]) [%] | Activity (Mus musculus [3]) [%] | Activity (Mus musculus [4]) [%]
C=CCO/N=C(\c1ccccc1)c1ccc2c(c1)C(C)(C)CCN2CCOc1ccc(C[C@H](OCC)C(=O)O)cc1 | 47 | 95 | 20 | 54.2 | 152 | 13 | 73 |  |  |  |  | 
CCO[C@@H](Cc1ccc(OCCc2ccc(OS(C)(=O)=O)cc2)cc1)C(=O)O [TESAGLITAZAR] | 100 | 78 | 97 |  |  |  |  |  |  | -94 | 1.9 | -60
CCO[C@@H](Cc1ccc(OCCN2CCC(C)(C)c3cc(/C(=N/OCC4CC4)c4ccccc4)ccc32)cc1)C(=O)O | 84 | 93 | 32 | 254 | 145 | 7.52 | 9 |  |  | -2 | 107 | -2
CN(CCOc1ccc(CC2SC(=O)NC2=O)cc1)c1ccccn1 (stereo unspecified) [ROSIGLITAZONE] | 21 | 100 | 45 |  |  |  |  |  |  | -55 | 0.56 | -56

More lines, main results first:

Stability (Liver microsomes [2]) [%] | Activity (Caco-2) [%] | Stability (Liver microsomes [5]) [%] | Ki [6] [nM] | Activity [7] [%] | EC50 ([8]; read-out: EC50) [nM] | EC50 ([9]; read-out: EC50) [nM] | EC50 [9] | EC50 [8] | Compound | Activity (Mus musculus [1]) [%] | Activity (Mus musculus [3]) [%] | Activity (Mus musculus [4]) [%]
0 | 100 | 0 |  |  |  |  |  |  | CCO[C@@H](Cc1ccc(OCCN2CCC(C)(C)c3cc(/C(=N/OC)c4ccccc4)ccc32)cc1)C(=O)O | -20 | -33 | -5
27 | 100 | 18 | 33 | 50 | 125 | 1000 |  |  | CO/N=C(\c1ccccc1)c1ccc2c(c1)C(C)(C)CCN2CCOc1ccc(C[C@H](OCC(F)(F)F)C(=O)O)cc1 | -17 | 304 | 9
 |  |  | > 10000 |  | 10000 |  | Not Active |  | CCOC(=O)N(CC(=O)O)Cc1ccc(OCCN2CCC(C)(C)c3cc(/C(=N/OC)c4ccccc4)ccc32)cc1 |  |  | 
59 | 90 | 35 | 18.4 | 137 | 7 | 34 |  |  | CCO[C@@H](Cc1ccc(OCCN2CCC(C)(C)c3cc(/C(=N/OCc4ccccc4)c4ccccc4)ccc32)cc1)C(=O)O | 51 | 0.23 | -27
 | 22 |  | 54 | 11 | 14 | 10000 |  |  | CO/N=C(\c1ccccc1)c1ccc2c(c1)C(C)(C)CCN2CCOc1ccc(C[C@H](Nc2ccccc2C(=O)c2ccccc2)C(=O)O)cc1 |  |  | 
 |  |  | > 10000 |  |  |  | Not Active | Not Active | CO/N=C(\c1ccccc1)c1ccc2c(c1)C(C)(C)CCN2CCOc1ccc(C[C@H](OC(C)=O)C(=O)O)cc1 |  |  | 
